# Measurements reported in ChEMBL document CHEMBL3763021 (Eur J Med Chem, 2016).
# Test system: not listed separately
# Test: Clearance in Sprague-Dawley rat at 5 mg/kg, po by LC/MS/MS analysis
# Format: ADME, organism-based
# Conditions: in vivo
# Procedure, shortened: (§1)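 Male SD rats, 180–240 g, 3 per compound; single dose of 1 mg/kg iv or 5 mg/kg po, dosing volume 5 mL/kg. Blood was sampled from 2 min to 24 h and centrifuged at 4 °C. Plasma underwent protein precipitation, then LC/MS/MS in SRM mode with an internal standard. Parameters were derived by noncompartmental analysis.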
row,SMILES,CL/F [mL/min/kg]
1,Cc1c(C(=O)Nc2ccc(N3C[C@@H](C)O[C@@H](C)C3)nc2)cccc1-c1ccc(OC(F)(F)F)cc1 [SONIDEGIB],9.72

# Test system: not listed separately
# Test: Cmax in Sprague-Dawley rat at 5 mg/kg, po by LC/MS/MS analysis
# Format: ADME, organism-based
# Parameters: dose 5 mg/kg, route oral
# Conditions: in vivo
# Procedure, shortened: as §1
row,SMILES,Cmax [ng/mL]
1,Cc1c(C(=O)Nc2ccc(N3C[C@@H](C)O[C@@H](C)C3)nc2)cccc1-c1ccc(OC(F)(F)F)cc1 [SONIDEGIB],1400

# Test system: not listed separately
# Test: Cmax in Sprague-Dawley rat at 1 mg/kg, iv by LC/MS/MS analysis
# Format: ADME, organism-based
# Parameters: dose 1 mg/kg, route intravenous
# Conditions: in vivo
# Procedure, shortened: as §1
row,SMILES,Cmax [ng/mL]
1,Cc1ccc(CN2CCOCC2)cc1NC(=O)c1ccc(Nc2ncc(F)c(-c3ccc(OC(F)(F)F)cc3)n2)nc1,770
2,O=C(Nc1cccc(CN2CCOCC2)c1)c1ccc(Nc2nccc(-c3ccc(OC(F)(F)F)cc3)n2)cc1,915
3,Cc1c(C(=O)Nc2ccc(N3C[C@@H](C)O[C@@H](C)C3)nc2)cccc1-c1ccc(OC(F)(F)F)cc1 [SONIDEGIB],1930

# Test system: not listed separately
# Test: Inhibition of Sonic-induced hedgehog signalling in mouse NIH3T3 cells after 48 hrs by Gli-luciferase reporter assay
# Format: cell-based
# Conditions: NIH3T3, 48 h
# Procedure, shortened: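 NIH3T3 cells stably carrying a Gli-luciferase reporter were kept in DMEM with 10% FBS and 1 µg/mL puromycin, then seeded at 2×10^4 cells/well overnight at 37 °C. Compounds at 0.05–300 nM (8 concentrations) were added in medium with 0.5% FBS and 0.7 µg/mL Sonic Hh agonist, n=4 wells, for 48 h. Readout was the Firefly/Renilla luciferase ratio in lysates.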
row,SMILES,IC50 [nM]
1,Cc1ccc(CN2CCOCC2)cc1NC(=O)c1ccc(Nc2ncc(F)c(-c3ccc(OC(F)(F)F)cc3)n2)nc1,0.78
2,O=C(Nc1cccc(CN2CCOCC2)c1)c1ccc(Nc2nccc(-c3ccc(OC(F)(F)F)cc3)n2)cc1,0.56
3,Cc1c(C(=O)Nc2ccc(N3C[C@@H](C)O[C@@H](C)C3)nc2)cccc1-c1ccc(OC(F)(F)F)cc1 [SONIDEGIB],5.5

# More lines, in order of falling IC50, values ahead:
row,IC50 [nM],SMILES
1,5.16,Cc1ccc(CN2CCCC2)cc1NC(=O)c1ccc(Nc2ncc(F)c(-c3ccc(OC(F)(F)F)cc3)n2)cc1
2,3.12,Cc1ccc(CN2CCCCC2)cc1NC(=O)c1ccc(Nc2ncc(F)c(-c3ccc(OC(F)(F)F)cc3)n2)cc1

# Test system: not listed separately
# Test: Mean resident time (0 to t) in Sprague-Dawley rat at 1 mg/kg, iv by LC/MS/MS analysis
# Format: ADME, organism-based
# Conditions: in vivo
# Procedure, shortened: as §1
row,SMILES,MRT last [h]
1,Cc1ccc(CN2CCOCC2)cc1NC(=O)c1ccc(Nc2ncc(F)c(-c3ccc(OC(F)(F)F)cc3)n2)nc1,1.98
2,O=C(Nc1cccc(CN2CCOCC2)c1)c1ccc(Nc2nccc(-c3ccc(OC(F)(F)F)cc3)n2)cc1,1.53
3,Cc1c(C(=O)Nc2ccc(N3C[C@@H](C)O[C@@H](C)C3)nc2)cccc1-c1ccc(OC(F)(F)F)cc1 [SONIDEGIB],1.58

# Test system: not listed separately
# Test: Half life in Sprague-Dawley rat at 5 mg/kg, po by LC/MS/MS analysis
# Format: ADME, organism-based
# Conditions: in vivo
# Procedure, shortened: as §1
row,SMILES,half-life [h]
1,Cc1c(C(=O)Nc2ccc(N3C[C@@H](C)O[C@@H](C)C3)nc2)cccc1-c1ccc(OC(F)(F)F)cc1 [SONIDEGIB],4.01

# Test system: Rattus norvegicus
# Test: Apparent volume of distribution in Sprague-Dawley rat at 5 mg/kg, po by LC/MS/MS analysis
# Conditions: in vivo
row,SMILES,Vd(app) [L/kg]
1,Cc1c(C(=O)Nc2ccc(N3C[C@@H](C)O[C@@H](C)C3)nc2)cccc1-c1ccc(OC(F)(F)F)cc1 [SONIDEGIB],3.40593

# Test system: not listed separately
# Test: AUC (0 to t) in Sprague-Dawley rat at 5 mg/kg, po by LC/MS/MS analysis
# Format: ADME, organism-based
# Conditions: in vivo
# Procedure, shortened: as §1
row,SMILES,AUC(0-t) [ng·h/mL]
1,Cc1c(C(=O)Nc2ccc(N3C[C@@H](C)O[C@@H](C)C3)nc2)cccc1-c1ccc(OC(F)(F)F)cc1 [SONIDEGIB],8830

# Test system: not listed separately
# Test: Apparent volume of distribution in Sprague-Dawley rat at 1 mg/kg, iv by LC/MS/MS analysis
# Conditions: in vivo
row,SMILES,Vd [L/kg]
1,Cc1ccc(CN2CCOCC2)cc1NC(=O)c1ccc(Nc2ncc(F)c(-c3ccc(OC(F)(F)F)cc3)n2)nc1,4.62
2,O=C(Nc1cccc(CN2CCOCC2)c1)c1ccc(Nc2nccc(-c3ccc(OC(F)(F)F)cc3)n2)cc1,6.33
3,Cc1c(C(=O)Nc2ccc(N3C[C@@H](C)O[C@@H](C)C3)nc2)cccc1-c1ccc(OC(F)(F)F)cc1 [SONIDEGIB],0.955

# Test system: not listed separately
# Test: AUC (0 to t) in Sprague-Dawley rat at 1 mg/kg, iv by LC/MS/MS analysis
# Format: ADME, organism-based
# Conditions: in vivo
# Procedure, shortened: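 Male SD rats, 3 per compound, 180–240 g, single iv dose at 1 mg/kg, dosing volume 5 mL/kg. Blood sampled at 2, 5, 15, 30 min and 1, 2, 4, 6, 8, 10, 24 h, then centrifuged at 4 °C. Plasma protein-precipitated and analysed by LC/MS/MS in SRM mode with internal standard. AUC(0-t) obtained by noncompartmental analysis.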
row,SMILES,AUC(0-t) [ng·h/mL]
1,Cc1ccc(CN2CCOCC2)cc1NC(=O)c1ccc(Nc2ncc(F)c(-c3ccc(OC(F)(F)F)cc3)n2)nc1,625
2,O=C(Nc1cccc(CN2CCOCC2)c1)c1ccc(Nc2nccc(-c3ccc(OC(F)(F)F)cc3)n2)cc1,769
3,Cc1c(C(=O)Nc2ccc(N3C[C@@H](C)O[C@@H](C)C3)nc2)cccc1-c1ccc(OC(F)(F)F)cc1 [SONIDEGIB],2200

# Test system: not listed separately
# Test: Clearance in Sprague-Dawley rat at 1 mg/kg, iv by LC/MS/MS analysis
# Format: ADME, organism-based
# Conditions: in vivo
# Procedure, shortened: as §1
row,SMILES,clearance [mL/min/kg]
1,Cc1ccc(CN2CCOCC2)cc1NC(=O)c1ccc(Nc2ncc(F)c(-c3ccc(OC(F)(F)F)cc3)n2)nc1,26.4
2,O=C(Nc1cccc(CN2CCOCC2)c1)c1ccc(Nc2nccc(-c3ccc(OC(F)(F)F)cc3)n2)cc1,21.5
3,Cc1c(C(=O)Nc2ccc(N3C[C@@H](C)O[C@@H](C)C3)nc2)cccc1-c1ccc(OC(F)(F)F)cc1 [SONIDEGIB],7.69

# Test system: not listed separately
# Test: Half life in Sprague-Dawley rat at 1 mg/kg, iv by LC/MS/MS analysis
# Format: ADME, organism-based
# Conditions: in vivo
# Procedure, shortened: as §1
row,SMILES,half-life [h]
1,Cc1ccc(CN2CCOCC2)cc1NC(=O)c1ccc(Nc2ncc(F)c(-c3ccc(OC(F)(F)F)cc3)n2)nc1,2.02
2,O=C(Nc1cccc(CN2CCOCC2)c1)c1ccc(Nc2nccc(-c3ccc(OC(F)(F)F)cc3)n2)cc1,3.59
3,Cc1c(C(=O)Nc2ccc(N3C[C@@H](C)O[C@@H](C)C3)nc2)cccc1-c1ccc(OC(F)(F)F)cc1 [SONIDEGIB],1.43

# Test system: not listed separately
# Test: Mean resident time (0 to t) in Sprague-Dawley rat at 5 mg/kg, po by LC/MS/MS analysis
# Format: ADME, organism-based
# Conditions: in vivo
# Procedure, shortened: as §1
row,SMILES,MRT last [h]
1,Cc1c(C(=O)Nc2ccc(N3C[C@@H](C)O[C@@H](C)C3)nc2)cccc1-c1ccc(OC(F)(F)F)cc1 [SONIDEGIB],5.4

# Test system: not listed separately
# Test: Oral bioavailability in Sprague-Dawley rat at 5 mg/kg
# Format: ADME, organism-based
# Conditions: in vivo
# Procedure, shortened: as §1
row,SMILES,bioavailability [%]
1,Cc1c(C(=O)Nc2ccc(N3C[C@@H](C)O[C@@H](C)C3)nc2)cccc1-c1ccc(OC(F)(F)F)cc1 [SONIDEGIB],80.6
